Measured values reported in ChEMBL document CHEMBL4680311, “Synthesis, characterization, in vitro SAR study, and preliminary in vivo toxicity evaluation of naphthylmethyl substituted bis-imidazolium salts” (Bioorg Med Chem, 2021).

What was measured:
NCI-H460 [1] = test: Cytotoxicity against human NCI-H460 cells assessed as cell growth inhibition measured after 72 hrs by MTT assay; type: functional, cell-based; conditions: NCI-H460, 72 h
Method in brief: (§1)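 Cells kept in RPMI 1640 with 10% FBS at 37 °C, 5% CO₂, passaged every 2–3 days; grown to confluence, seeded at 5,000–7,000 cells/well depending on line, incubated 24 h. Compounds dissolved in 1% DMSO, diluted in medium to 1, 4, 16, 32 μM (6 replicates each), 72 h exposure. MTT 3–4 h, medium aspirated, DMSO added, 15 min, OD 540 nm; IC50 relative to untreated cells.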

NCI-H1975 = test: Cytotoxicity against human NCI-H1975 cells assessed as cell growth inhibition measured after 72 hrs by MTT assay; type: functional, cell-based; conditions: NCI-H1975, 72 h; method in brief: as §1
HCC827 = test: Cytotoxicity against human HCC827 cells assessed as cell growth inhibition measured after 72 hrs by MTT assay; type: functional, cell-based; conditions: HCC827, 72 h; method in brief: as §1
A549 [2] = test: Cytotoxicity against human A549 cells assessed as cell growth inhibition measured after 72 hrs by MTT assay; type: functional, cell-based; conditions: A549, 72 h; method in brief: as §1
A549 [3] = test: Antiproliferative activity against human A549/ATCC cells assessed as cell growth at 10 uM incubated for 48 hrs by sulforhodamine B assay relative to control; type: functional; conditions: read-out: Activity
Method in brief: (§2)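 NCI DTP NCI-60 one-dose screen on the NSCLC panel. Cells were seeded at densities set by doubling rate and incubated 24 h. They were then exposed to a single 10 μM dose for 48 h. Each value is a growth percentage relative to the initial cell population: positive means net growth, negative means net cell kill.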

EKVX [4] = test: Antiproliferative activity against human EKVX cells assessed as cell growth at 10 uM incubated for 48 hrs by sulforhodamine B assay relative to control; type: functional; conditions: read-out: Activity; method in brief: as §2
HOP-62 [5] = test: Antiproliferative activity against human HOP-62 cells assessed as cell growth at 10 uM incubated for 48 hrs by sulforhodamine B assay relative to control; type: functional; conditions: read-out: Activity; method in brief: as §2
HOP-92 [6] = test: Antiproliferative activity against human HOP-92 cells assessed as cell growth at 10 uM incubated for 48 hrs by sulforhodamine B assay relative to control; type: functional; conditions: read-out: Activity; method in brief: as §2
NCI-H226 [7] = test: Antiproliferative activity against human NCI-H226 cells assessed as cell growth at 10 uM incubated for 48 hrs by sulforhodamine B assay relative to control; type: functional; conditions: read-out: Activity; method in brief: as §2
NCI-H23 [8] = test: Antiproliferative activity against human NCI-H23 cells assessed as cell growth at 10 uM incubated for 48 hrs by sulforhodamine B assay relative to control; type: functional; conditions: read-out: Activity; method in brief: as §2
NCI-H322M [9] = test: Antiproliferative activity against human NCI-H322M cells assessed as cell growth at 10 uM incubated for 48 hrs by sulforhodamine B assay relative to control; type: functional; conditions: read-out: Activity; method in brief: as §2
NCI-H460 [10] = test: Antiproliferative activity against human NCI-H460 cells assessed as cell growth at 10 uM incubated for 48 hrs by sulforhodamine B assay relative to control; type: functional; conditions: read-out: Activity; method in brief: as §2
NCI-H522 [11] = test: Antiproliferative activity against human NCI-H522 cells assessed as cell growth at 10 uM incubated for 48 hrs by sulforhodamine B assay relative to control; type: functional; conditions: read-out: Activity; method in brief: as §2
A549 [12] = test: Growth inhibition of human A549/ATCC cells incubated for 48 hrs by sulforhodamine B assay; type: functional
Method in brief: (§3)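 NCI DTP NCI-60 five-dose screen, same procedure as the one-dose assay: 24 h preincubation, then 48 h exposure. Five tenfold-spaced concentrations were used, from 100 μM to 10 nM or from 25 μM to 2.5 nM depending on compound. GI50, TGI and LC50 were read from growth-percentage curves relative to control cells.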

EKVX [13] = test: Growth inhibition of human EKVX cells incubated for 48 hrs by sulforhodamine B assay; type: functional; method in brief: as §3
HOP-62 [14] = test: Growth inhibition of human HOP-62 cells incubated for 48 hrs by sulforhodamine B assay; type: functional; method in brief: as §3
HOP-92 [15] = test: Growth inhibition of human HOP-92 cells incubated for 48 hrs by sulforhodamine B assay; type: functional; method in brief: as §3
NCI-H226 [16] = test: Growth inhibition of human NCI-H226 cells incubated for 48 hrs by sulforhodamine B assay; type: functional; method in brief: as §3
NCI-H23 [17] = test: Growth inhibition of human NCI-H23 cells incubated for 48 hrs by sulforhodamine B assay; type: functional; method in brief: as §3
NCI-H322M [18] = test: Growth inhibition of human NCI-H322M cells incubated for 48 hrs by sulforhodamine B assay; type: functional; method in brief: as §3
NCI-H460 [19] = test: Growth inhibition of human NCI-H460 cells incubated for 48 hrs by sulforhodamine B assay; type: functional; method in brief: as §3
NCI-H522 [20] = test: Growth inhibition of human NCI-H522 cells incubated for 48 hrs by sulforhodamine B assay; type: functional; method in brief: as §3
[21] = read-out: LC50 (the source's name)

c1ccc2cc(Cn3cc[n+](CCCCCCn4cc[n+](Cc5ccc6ccccc6c5)c4)c3)ccc2c1
IC50 (NCI-H460 [1]): 2 µM
IC50 (NCI-H1975): 6 µM
IC50 (HCC827): 12 µM
IC50 (A549 [2]): < 1 µM
growth at 10 µM (A549 [3]): 38.6%
growth at 10 µM (EKVX [4]): 37.3%
growth at 10 µM (HOP-62 [5]): 55.8%
growth at 10 µM (HOP-92 [6]): 59.9%
growth at 10 µM (NCI-H226 [7]): 69.6%
growth at 10 µM (NCI-H23 [8]): 30.5%
growth at 10 µM (NCI-H322M [9]): 76.2%
growth at 10 µM (NCI-H460 [10]): 24.6%
growth at 10 µM (NCI-H522 [11]): 33.1%

c1ccc2cc(Cn3cc[n+](Cn4cc[n+](Cc5ccc6ccccc6c5)c4)c3)ccc2c1
IC50 (NCI-H460 [1]): 16 µM
IC50 (NCI-H1975): > 30 µM
IC50 (HCC827): > 30 µM
IC50 (A549 [2]): > 30 µM
growth at 10 µM (A549 [3]): 70.8%
growth at 10 µM (EKVX [4]): 89.4%
growth at 10 µM (HOP-62 [5]): 84.2%
growth at 10 µM (HOP-92 [6]): 67%
growth at 10 µM (NCI-H226 [7]): 92.6%
growth at 10 µM (NCI-H23 [8]): 88.3%
growth at 10 µM (NCI-H322M [9]): 87.6%
growth at 10 µM (NCI-H522 [11]): 51%

c1ccc2cc(Cn3cc[n+](CCCCn4cc[n+](Cc5ccc6ccccc6c5)c4)c3)ccc2c1
IC50 (NCI-H460 [1]): 4 µM
IC50 (NCI-H1975): 11 µM
IC50 (HCC827): 13 µM
IC50 (A549 [2]): 4 µM
growth at 10 µM (A549 [3]): 49.3%
growth at 10 µM (EKVX [4]): 58.1%
growth at 10 µM (HOP-62 [5]): 54.8%
growth at 10 µM (HOP-92 [6]): 68.4%
growth at 10 µM (NCI-H226 [7]): 82%
growth at 10 µM (NCI-H23 [8]): 44%
growth at 10 µM (NCI-H322M [9]): 90%
growth at 10 µM (NCI-H460 [10]): 38.2%
growth at 10 µM (NCI-H522 [11]): 43.4%

c1ccc2cc(Cn3cc[n+](CCCCCCCn4cc[n+](Cc5ccc6ccccc6c5)c4)c3)ccc2c1
IC50 (NCI-H460 [1]): 3 µM
IC50 (NCI-H1975): 3 µM
IC50 (HCC827): 10 µM
IC50 (A549 [2]): 2 µM
growth at 10 µM (A549 [3]): 26.7%
growth at 10 µM (EKVX [4]): 27.9%
growth at 10 µM (HOP-62 [5]): 32.6%
growth at 10 µM (NCI-H226 [7]): 59.5%
growth at 10 µM (NCI-H23 [8]): 14.4%
growth at 10 µM (NCI-H322M [9]): 58.6%
growth at 10 µM (NCI-H460 [10]): 14.6%
growth at 10 µM (NCI-H522 [11]): 5.87%

c1ccc2cc(Cn3cc[n+](CCn4cc[n+](Cc5ccc6ccccc6c5)c4)c3)ccc2c1
IC50 (NCI-H460 [1]): 14 µM
IC50 (NCI-H1975): > 30 µM
IC50 (HCC827): > 30 µM
IC50 (A549 [2]): > 30 µM
growth at 10 µM (A549 [3]): 64.1%
growth at 10 µM (EKVX [4]): 91.4%
growth at 10 µM (HOP-62 [5]): 86%
growth at 10 µM (HOP-92 [6]): 79.2%
growth at 10 µM (NCI-H226 [7]): 82.7%
growth at 10 µM (NCI-H23 [8]): 88.9%
growth at 10 µM (NCI-H322M [9]): 86.4%

c1ccc2cc(Cn3cc[n+](CCCCCn4cc[n+](Cc5ccc6ccccc6c5)c4)c3)ccc2c1
IC50 (NCI-H460 [1]): 2 µM
IC50 (NCI-H1975): 12 µM
IC50 (HCC827): > 30 µM
IC50 (A549 [2]): 4 µM
growth at 10 µM (A549 [3]): 41.7%
growth at 10 µM (EKVX [4]): 47.1%
growth at 10 µM (HOP-62 [5]): 57%
growth at 10 µM (HOP-92 [6]): 66%
growth at 10 µM (NCI-H226 [7]): 72.6%
growth at 10 µM (NCI-H23 [8]): 45.3%
growth at 10 µM (NCI-H322M [9]): 86.2%
growth at 10 µM (NCI-H460 [10]): 30.5%
growth at 10 µM (NCI-H522 [11]): 35.7%

c1ccc2cc(Cn3cc[n+](CCCn4cc[n+](Cc5ccc6ccccc6c5)c4)c3)ccc2c1
IC50 (NCI-H460 [1]): 20 µM
IC50 (NCI-H1975): > 30 µM
IC50 (HCC827): > 30 µM
IC50 (A549 [2]): 22 µM
growth at 10 µM (A549 [3]): 62.3%
growth at 10 µM (EKVX [4]): 82.7%
growth at 10 µM (HOP-62 [5]): 67.2%
growth at 10 µM (HOP-92 [6]): 67.5%
growth at 10 µM (NCI-H226 [7]): 81.9%
growth at 10 µM (NCI-H23 [8]): 77.8%
growth at 10 µM (NCI-H322M [9]): 84.4%
growth at 10 µM (NCI-H460 [10]): 75.3%
growth at 10 µM (NCI-H522 [11]): 56.6%

c1ccc2cc(Cn3cc[n+](Cc4ccc5ccccc5c4)c3)ccc2c1
IC50 (NCI-H460 [1]): 4 µM
IC50 (NCI-H1975): 6 µM
IC50 (HCC827): 9 µM

c1ccc2cc(Cn3cc[n+](CCCCCCCCCCCCn4cc[n+](Cc5ccc6ccccc6c5)c4)c3)ccc2c1
IC50 (NCI-H460 [1]): < 1 µM
IC50 (NCI-H1975): < 1 µM
IC50 (HCC827): 4 µM
IC50 (A549 [2]): < 1 µM
growth at 10 µM (A549 [3]): -74.2%
growth at 10 µM (EKVX [4]): -62.6%
growth at 10 µM (HOP-62 [5]): -58%
growth at 10 µM (HOP-92 [6]): -68.2%
growth at 10 µM (NCI-H226 [7]): -42.1%
growth at 10 µM (NCI-H23 [8]): -80.3%
growth at 10 µM (NCI-H322M [9]): -18.4%
GI50 (A549 [12]): 744 nM
CC50 (A549 [12]; [21]): 14.2 µM
GI50 (EKVX [13]): 893 nM
LC50 (EKVX [13]): 20.8 µM
GI50 (HOP-62 [14]): 815 nM
LC50 (concentration giving 50% net cell kill) (HOP-62 [14]): 12.2 µM
GI50 (HOP-92 [15]): 500 nM
LC50 (concentration giving 50% net cell kill) (HOP-92 [15]): 7.29 µM
GI50 (NCI-H226 [16]): 984 nM
LC50 (NCI-H226 [16]): > 25 µM
TGI (NCI-H226 [16]): 5.52 µM
GI50 (NCI-H23 [17]): 722 nM
LC50 (NCI-H23 [17]): 11.2 µM
GI50 (NCI-H322M [18]): 859 nM
LC50 (concentration giving 50% net cell kill) (NCI-H322M [18]): 10.4 µM
TGI (NCI-H322M [18]): 3.9 µM
GI50 (NCI-H460 [19]): 814 nM
LC50 (concentration giving 50% net cell kill) (NCI-H460 [19]): 14.6 µM
TGI (NCI-H460 [19]): 2960 nM
GI50 (NCI-H522 [20]): 470 nM
CC50 (NCI-H522 [20]; [21]): 9.89 µM
